Consider one compound from ChEMBL document CHEMBL4402581, “Monohydrazone Based G-Quadruplex Selective Ligands Induce DNA Damage and Genome Instability in Human Cancer Cells” (J Med Chem, 2020).

The subject of test [1] is Quadruplex DNA. As to the kind of experiment: Stabilization of c-Kit1 G4 quadruplex DNA assessed as change in melting temperature at 10 mol.equiv by circular dichroism melting assay. It is filed as nucleic-acid assay. In a few lines:
(§1)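 CD melting from 20 to 100 °C at 1 °C/min, monitored at 264 nm (c-Kit1, c-Kit2, c-Myc, Tel23-p), 287 nm (Tel23-h) or 280 nm (hairpin). Ligand was at 10 mol equiv with folded DNA (15 μM G4, 30 μM hairpin). ΔTm is Tm with ligand minus Tm without, from curve fits, averaged over triplicates.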
A general note: CD spectra are sensitive to the conformation of chiral molecules.

Test [2] deals with Quadruplex DNA. As to the kind of experiment: Stabilization of c-Kit2 G4 quadruplex DNA assessed as change in melting temperature at 10 mol.equiv by circular dichroism melting assay. The format is nucleic-acid assay. In a few lines: as §1
Test [3] has as its system Quadruplex DNA. As to the kind of experiment: Stabilization of c-Myc G4 quadruplex DNA assessed as change in melting temperature at 10 mol.equiv by circular dichroism melting assay. It is filed as nucleic-acid assay. In a few lines:
as §1

Test [4] relates to Quadruplex DNA. As to the kind of experiment: Stabilization of parallel Tel23 G4 quadruplex DNA assessed as change in melting temperature at 10 mol.equiv by circular dichroism melting assay. It is filed as nucleic-acid assay. In a few lines:
as §1

Test [5] deals with Quadruplex DNA. As to the kind of experiment: Stabilization of human Tel23 G4 quadruplex DNA assessed as change in melting temperature at 10 mol.equiv by circular dichroism melting assay. It is filed as nucleic-acid assay. In outline: as §1
Test [6] can be described thus: Stabilization of hairpin-duplex DNA assessed as change in melting temperature at 10 mol.equiv by circular dichroism melting assay. In outline: as §1
Test [7] has as its system U2OS. As to the kind of experiment: Cytotoxicity against human U2OS cells assessed as reduction in cell viability incubated for 1 hr followed by 48 hrs of recovery in drug free medium by MTT assay. The format is functional, cell-based. In outline: (§2)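 Cells grown in DMEM with 10% FBS and 1% glutamine at 37 °C, 5% CO2, and seeded 25 × 10^4 per well. Treatment began 24 h after seeding and lasted 1 or 24 h, followed by 48 h in drug-free medium. MTT was added for 1 h at 37 °C, then DMSO solubilization and absorbance at 595 nm. IC50 came from linear regression; two independent experiments, each in triplicate.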
A general note: Tetrazolium assays rely on reduction of a dye to a coloured formazan, in cell work by metabolically active cells.

For test [8], the system named is U2OS. As to the kind of experiment: Cytotoxicity against human U2OS cells assessed as reduction in cell viability incubated for 24 hrs followed by 48 hrs of recovery in drug-free medium by MTT assay. It is filed as functional, cell-based. In outline: as §2
Test [9] concerns HeLa. As to the kind of experiment: Cytotoxicity against human HeLa cells assessed as reduction in cell viability incubated for 1 hr followed by 48 hrs of recovery in drug free medium by MTT assay. The format is functional, cell-based. In a few lines:
as §2

The subject of test [10] is HeLa. The test is described as follows: Cytotoxicity against human HeLa cells assessed as reduction in cell viability incubated for 24 hrs followed by 48 hrs of recovery in drug free medium by MTT assay. The format is functional, cell-based. In outline:
as §2

Test [11] has as its system Quadruplex DNA. As to the kind of experiment: Stabilization of G4 quadruplex DNA in human U2OS cells assessed as increase in number of G4 foci at 10 uM incubated for 24 hrs by immunofluorescence microscopy. The format is cell-based.
Test [12] relates to Quadruplex DNA. The test is described as follows: Stabilization of G4 quadruplex DNA in human U2OS cells assessed as colocalization of TRF2/[…] foci at 10 uM incubated for 24 hrs by immunofluorescence microscopy (reference value: 18.4 +/- 2.81%). The format is cell-based.
The test system of test [13] is Quadruplex DNA. As to the kind of experiment: Stabilization of G4 quadruplex DNA in human U2OS cells assessed as TRF2 foci per cell at 10 uM incubated for 24 hrs by immunofluorescence microscopy (reference value: 15.8 +/- 2.6%). It is filed as cell-based.
The test system of test [14] is U2OS. The test is described as follows: Induction of DNA:RNA hybrid formation in human U2OS cells assessed as increase in R loop formation at 10 uM incubated for 30 mins by S9.6 immunofluorescence microscopy. The format is functional, cell-based. In a few lines: (§3)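 U2OS cells were treated at 10 μM for 5–60 min, 24 h after seeding, then fixed in cold methanol and permeabilized with acetone. Stained with S9.6 antibody and anti-nucleolin. The nucleolar signal was subtracted from total nuclear S9.6 fluorescence, and values were normalized to the untreated mean; two biological replicates.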

The test system of test [15] is U2OS. The test is described as follows: Induction of DNA:RNA hybrid formation in human U2OS cells assessed as increase in R loop formation at 10 uM incubated for 60 mins by S9.6 immunofluorescence microscopy. It is filed as functional, cell-based. In outline: as §3
Test [16] deals with U2OS. As to the kind of experiment: Induction of DNA damage in human U2OS cells assessed as increase in gammaH2AX phosphorylation at S139 at 10 uM incubated for 4 hrs by immunofluorescence microscopy. It is filed as functional, cell-based. In a few lines:
(§4)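 U2OS cells were treated with 10 μM for 4 h, pre-extracted 3 min with CSK buffer containing 0.5% Triton X-100, and fixed in 2% paraformaldehyde. Co-stained 1 h for 53BP1 and γH2AX, with DAPI counterstain. Foci were counted per nucleus and normalized to the untreated mean, across three biological replicates.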

Test [17] relates to U2OS. As to the kind of experiment: Induction of DNA damage in human U2OS cells assessed as increase in phosphorylated 53BPI foci colocalization with gammaH2AX foci at 10 uM incubated for 4 hrs by immunofluorescence microscopy. The format is functional, cell-based. In outline: as §4
Test [18] has as its system U2OS. As to the kind of experiment: Induction of genome instability in human U2OS cells assessed as increase in micronuclei formation at 10 uM incubated for 24 hrs by immunofluorescence microscopy. The format is functional, cell-based. In outline:
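U2OS cells were treated for 24 h, fixed in 4% paraformaldehyde, permeabilized with 0.5% Triton X-100, and stained with DAPI. Micronuclei were counted per 100 cells.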

In test [19] the test system is Quadruplex DNA. The test is described as follows: Effect on c-Kit1 G4 quadruplex DNA architecture at 10 mol.equiv by circular dichroism spectral analysis. It is filed as nucleic-acid assay. In a few lines: (§5)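 CD spectra of 15 μM G4s or 30 μM hairpin in 20 mM K phosphate pH 7.0 with 5 mM KCl, after annealing. Recorded at 20 °C over 230–360 nm, three scans averaged, buffer baseline subtracted. Ligand was added at 10 mol equiv to the folded DNA from a 10 mM DMSO stock.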

The test system of test [20] is Quadruplex DNA. The test is described as follows: Effect on c-Kit2 G4 quadruplex DNA architecture at 10 mol.equiv by circular dichroism spectral analysis. The format is nucleic-acid assay. In outline: as §5
For test [21], the system named is Quadruplex DNA. The test is described as follows: Effect on c-Myc G4 quadruplex DNA architecture at 10 mol.equiv by circular dichroism spectral analysis. The format is nucleic-acid assay. In a few lines:
as §5

For test [22], the system named is Quadruplex DNA. The test is described as follows: Effect on parallel Tel23 G4 quadruplex DNA architecture at 10 mol.equiv by circular dichroism spectral analysis. The format is nucleic-acid assay. In outline:
as §5

Test [23] concerns Quadruplex DNA. As to the kind of experiment: Effect on human Tel23 G4 quadruplex DNA architecture at 10 mol.equiv by circular dichroism spectral analysis. The format is nucleic-acid assay. In outline: as §5
A short description of test [24]: Effect on hairpin-duplex DNA architecture at 10 mol.equiv by circular dichroism spectral analysis. In outline:
as §5

Each structure is given as a SMILES string. Activity calls are given as the source filed them. No cut-off for these calls is given here.

One may read the IC50 as the concentration needed to halve the response being measured. Consider `N=C(N)N/N=C/c1c(-c2ccccc2)nc2nc(N)ccn12`, for which the outcome (in the test on Quadruplex DNA [1]; in the test with Quadruplex DNA [2]; in the test with Quadruplex DNA [3]; in the test on Quadruplex DNA [4]; in the test on Quadruplex DNA [5]; in test [6]) was inactive. Also, the outcome with Quadruplex DNA [11], with Quadruplex DNA [19], in the test on Quadruplex DNA [20], in the test on Quadruplex DNA [21], in the test on Quadruplex DNA [22] and in the test on Quadruplex DNA [23] was inactive. The outcome in test [24] was inactive. In addition, the half-maximal inhibitory concentration (IC50) in the test with U2OS [7] was over 100 µM; in the test on U2OS [8], over 50 µM; in the test with HeLa [9] it was over 100 µM; in the test with HeLa [10], over 50 µM. Besides, the values for the Activity in the test with Quadruplex DNA [12] and in the test on Quadruplex DNA [13] were 10.1% and 15.3%, respectively. In addition, the result with U2OS [14], with U2OS [15], in the test with U2OS [16], with U2OS [17] and with U2OS [18] was Active.
